Key:
Assay type in all cases: functional
Escherichia coli [1] = assay: Antibacterial activity against Escherichia coli at 30 ug/ml by agar plate diffusion technique; settings: read-out: IZ
Escherichia coli [2] = assay: Antibacterial activity against Escherichia coli at 10 ug/ml by agar plate diffusion technique; settings: read-out: IZ
Aspergillus niger [3] = assay: Antifungal activity against Aspergillus niger at 30 ug/ml by paper disc method; settings: read-out: IZ
Rattus norvegicus [4] = assay: Antiinflammatory activity in Wistar Albino rat assessed as inhibition of carrageenan-induced paw oedema at 20 mg/kg after 2 hrs relative to control
Method in brief: (§1)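 Wistar albino rats, 150–200 g, six per group, dosed orally with a 20 mg/kg suspension; control gets 0.1 ml 1% gum acacia. After 30 min, 0.1 ml 1% carrageenan in saline is injected subplantar into the right hind paw. Paw volume is read by plethysmograph at 0–4 h. Inhibition = 100(1 − Vtest/Vcontrol) on mean volume increase.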

Rattus norvegicus [5] = assay: Antiinflammatory activity in Wistar Albino rat assessed as inhibition of carrageenan-induced paw oedema at 20 mg/kg after 1 hr relative to control; method in brief: as §1
Rattus norvegicus [6] = assay: Antiinflammatory activity in Wistar Albino rat assessed as inhibition of carrageenan-induced paw oedema at 20 mg/kg after 3 hrs relative to control; method in brief: as §1
Staphylococcus aureus [7] = assay: Antibacterial activity against Staphylococcus aureus at 30 ug/ml by agar plate diffusion technique; settings: read-out: IZ
Staphylococcus aureus [8] = assay: Antibacterial activity against Staphylococcus aureus at 20 ug/ml by agar plate diffusion technique; settings: read-out: IZ
Pseudomonas aeruginosa [9] = assay: Antibacterial activity against Pseudomonas aeruginosa at 10 ug/ml by agar plate diffusion technique; settings: read-out: IZ
Bacillus subtilis [10] = assay: Antibacterial activity against Bacillus subtilis at 30 ug/ml by agar plate diffusion technique; settings: read-out: IZ
Mus musculus [11] = assay: Analgesic activity in Swiss mouse assessed as increase in reaction time at 20 mg/kg, po after 30 mins by Eddy's hot plate technique
Method in brief: (§2)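 Swiss mice of either sex, 25–35 g, placed one at a time on a hot plate held at 55 °C. End point is paw licking or jumping, whichever comes first, with a 15 s cut-off to avoid paw injury. Reaction time is recorded and reported as percent increase in reaction time.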

Bacillus subtilis [12] = assay: Antibacterial activity against Bacillus subtilis at 10 ug/ml by agar plate diffusion technique; settings: read-out: IZ
Rattus norvegicus [13] = assay: Antiinflammatory activity in Wistar Albino rat assessed as inhibition of carrageenan-induced paw oedema at 20 mg/kg after 4 hrs relative to control; method in brief: as §1
Mus musculus [14] = assay: Analgesic activity in Swiss mouse assessed as increase in reaction time at 20 mg/kg, po after 90 mins by Eddy's hot plate technique; method in brief: as §2
Bacillus subtilis [15] = assay: Antibacterial activity against Bacillus subtilis at 20 ug/ml by agar plate diffusion technique; settings: read-out: IZ
Aspergillus niger [16] = assay: Antifungal activity against Aspergillus niger at 10 ug/ml by paper disc method; settings: read-out: IZ
Candida albicans [17] = assay: Antifungal activity against Candida albicans at 10 ug/ml by paper disc method; settings: read-out: IZ
Candida albicans [18] = assay: Antifungal activity against Candida albicans at 30 ug/ml by paper disc method; settings: read-out: IZ
Staphylococcus aureus [19] = assay: Antibacterial activity against Staphylococcus aureus at 10 ug/ml by agar plate diffusion technique; settings: read-out: IZ
Pseudomonas aeruginosa [20] = assay: Antibacterial activity against Pseudomonas aeruginosa at 30 ug/ml by agar plate diffusion technique; settings: read-out: IZ
Pseudomonas aeruginosa [21] = assay: Antibacterial activity against Pseudomonas aeruginosa at 20 ug/ml by agar plate diffusion technique; settings: read-out: IZ
Aspergillus niger [22] = assay: Antifungal activity against Aspergillus niger at 20 ug/ml by paper disc method; settings: read-out: IZ
Escherichia coli [23] = assay: Antibacterial activity against Escherichia coli at 20 ug/ml by agar plate diffusion technique; settings: read-out: IZ
Mus musculus [24] = assay: Analgesic activity in Swiss mouse assessed as increase in reaction time at 20 mg/kg, po after 60 mins by Eddy's hot plate technique; method in brief: as §2
Candida albicans [25] = assay: Antifungal activity against Candida albicans at 20 ug/ml by paper disc method; settings: read-out: IZ

SMILES | zone of inhibition at 30 µg/mL (Escherichia coli [1]) [mm] | zone of inhibition at 10 µg/mL (Escherichia coli [2]) [mm] | zone of inhibition at 30 µg/mL (Aspergillus niger [3]) [mm] | inhibition in vivo at 20 mg/kg (Rattus norvegicus [4]) [%] | inhibition in vivo at 20 mg/kg (Rattus norvegicus [5]) [%] | inhibition in vivo at 20 mg/kg (Rattus norvegicus [6]) [%] | zone of inhibition at 30 µg/mL (Staphylococcus aureus [7]) [mm] | zone of inhibition at 20 µg/mL (Staphylococcus aureus [8]) [mm] | zone of inhibition at 10 µg/mL (Pseudomonas aeruginosa [9]) [mm] | zone of inhibition at 30 µg/mL (Bacillus subtilis [10]) [mm] | Activity (Mus musculus [11]) [%] | zone of inhibition at 10 µg/mL (Bacillus subtilis [12]) [mm] | inhibition in vivo at 20 mg/kg (Rattus norvegicus [13]) [%] | Activity (Mus musculus [14]) [%] | zone of inhibition at 20 µg/mL (Bacillus subtilis [15]) [mm] | zone of inhibition at 10 µg/mL (Aspergillus niger [16]) [mm] | zone of inhibition at 10 µg/mL (Candida albicans [17]) [mm] | zone of inhibition at 30 µg/mL (Candida albicans [18]) [mm] | zone of inhibition at 10 µg/mL (Staphylococcus aureus [19]) [mm] | zone of inhibition at 30 µg/mL (Pseudomonas aeruginosa [20]) [mm] | also measured
COc1ccc(Cc2nnc3sc(-c4ccnc(Cl)c4)nn23)cc1OC | 19.7 | 6.72 | 18.4 | 13.2 | 11.2 | 22.5 | 18.1 | 13.6 | 6.93 | 18.9 | 6.24 | 7.19 | 24.2 | 23.89 | 13.9 | 7.23 | 6.82 | 19.4 | 7.05 | 19.4 | zone of inhibition at 20 µg/mL (Pseudomonas aeruginosa [21]): 12.2 mm; zone of inhibition at 20 µg/mL (Aspergillus niger [22]): 13 mm; zone of inhibition at 20 µg/mL (Escherichia coli [23]): 12.8 mm; Activity (Mus musculus [24]): 12.55%; zone of inhibition at 20 µg/mL (Candida albicans [25]): 12.9 mm
COc1ccc(Cc2nnc3n2NC(c2cccn2C)S3)cc1OC (stereo not given) | 10.2 | 3.95 | 12.6 | 15.8 | 13.4 | 18.4 | 10.6 | 5.92 | 4.12 | 9.12 | 5.62 | 3.3 | 19.9 | 19.24 | 6.3 | 4.35 | 4.18 | 12.1 | 3.74 | 11.4 | zone of inhibition at 20 µg/mL (Pseudomonas aeruginosa [21]): 7.48 mm; zone of inhibition at 20 µg/mL (Aspergillus niger [22]): 7.9 mm; zone of inhibition at 20 µg/mL (Escherichia coli [23]): 6.71 mm; Activity (Mus musculus [24]): 10.24%; zone of inhibition at 20 µg/mL (Candida albicans [25]): 7.1 mm
COc1ccc(Cc2nnc3sc(-c4ccnc(F)c4)nn23)cc1OC | 19.3 | 7.96 | 21 | 14.3 | 11.1 | 16.7 | 19.2 | 13.8 | 8.21 | 19.3 | 2.83 | 7.64 | 21.5 | 22.66 | 14.4 | 7.14 | 8.14 | 21.7 | 7.1 | 19.3 | zone of inhibition at 20 µg/mL (Pseudomonas aeruginosa [21]): 14.9 mm; zone of inhibition at 20 µg/mL (Aspergillus niger [22]): 12.4 mm; zone of inhibition at 20 µg/mL (Escherichia coli [23]): 14.4 mm; Activity (Mus musculus [24]): 10.3%; zone of inhibition at 20 µg/mL (Candida albicans [25]): 14.8 mm
COc1ccc2[nH]cc(Cc3nn4c(Cc5ccc(OC)c(OC)c5)nnc4s3)c2c1 | 12.9 | 4.72 | 10.4 | 11.6 | 4.11 | 19.1 | 13.6 | 8.39 | 4.9 | 13.7 | 11.92 | 4.92 | 29.6 | 28.32 | 8.18 | 4.24 | 4.12 | 10 | 4.82 | 12.3 | zone of inhibition at 20 µg/mL (Pseudomonas aeruginosa [21]): 8.42 mm; zone of inhibition at 20 µg/mL (Aspergillus niger [22]): 8.1 mm; zone of inhibition at 20 µg/mL (Escherichia coli [23]): 8.49 mm; Activity (Mus musculus [24]): 19.06%; zone of inhibition at 20 µg/mL (Candida albicans [25]): 8.3 mm
COc1ccc(Cc2nnc3sc(-c4cc(-c5ccccc5)nc5ccccc45)nn23)cc1OC | 16.9 | 6.08 | 16.7 | 18.7 | 12.3 | 20.2 | 16.7 | 10.3 | 5.92 | 15.9 | 5.36 | 5.76 | 22.2 | 25.11 | 10.2 | 6.14 | 5.82 | 17.9 | 5.12 | 16 | zone of inhibition at 20 µg/mL (Pseudomonas aeruginosa [21]): 10.8 mm; zone of inhibition at 20 µg/mL (Aspergillus niger [22]): 11.5 mm; zone of inhibition at 20 µg/mL (Escherichia coli [23]): 11.3 mm; Activity (Mus musculus [24]): 17.26%; zone of inhibition at 20 µg/mL (Candida albicans [25]): 11.4 mm
COc1ccc(Cl)c(-c2nnc3sc(-c4ccnc(F)c4)nn23)c1 | 19.7 | 8.1 | 20.5 | 24.6 | 18.5 | 25.9 | 19.2 | 14.1 | 8.68 | 19.2 | 4.12 | 7.78 | 28.1 | 20.34 | 14.1 | 6.68 | 7.68 | 21.7 | 7.29 | 19.5 | zone of inhibition at 20 µg/mL (Pseudomonas aeruginosa [21]): 14.9 mm; zone of inhibition at 20 µg/mL (Aspergillus niger [22]): 12.6 mm; zone of inhibition at 20 µg/mL (Escherichia coli [23]): 14.7 mm; Activity (Mus musculus [24]): 11.35%; zone of inhibition at 20 µg/mL (Candida albicans [25]): 14.5 mm
COc1ccc(Cl)c(-c2nnc3sc(Cc4c[nH]c5ccc(OC)cc45)nn23)c1 | 13.2 | 5.1 | 12.2 | 14.4 | 6.1 | 21.4 | 13.7 | 8.52 | 4.83 | 13.2 | 13.69 | 4.76 | 33.9 | 31.48 | 8.79 | 5.38 | 5.44 | 11.2 | 4.58 | 12.8 | zone of inhibition at 20 µg/mL (Pseudomonas aeruginosa [21]): 9.18 mm; zone of inhibition at 20 µg/mL (Aspergillus niger [22]): 10.1 mm; zone of inhibition at 20 µg/mL (Escherichia coli [23]): 8.39 mm; Activity (Mus musculus [24]): 23.76%; zone of inhibition at 20 µg/mL (Candida albicans [25]): 9.2 mm

— ChEMBL document CHEMBL1147862, “Studies on synthesis and pharmacological activities of 3,6-disubstituted-1,2,4-triazolo[3,4-b]-1,3,4-thiadiazoles and their dihydro analogues” (2007)
